Target: T1, Glucagon-like peptide 1 receptor (Rattus norvegicus, UniProt P32301)
T1 sequence (P32301 whole entry): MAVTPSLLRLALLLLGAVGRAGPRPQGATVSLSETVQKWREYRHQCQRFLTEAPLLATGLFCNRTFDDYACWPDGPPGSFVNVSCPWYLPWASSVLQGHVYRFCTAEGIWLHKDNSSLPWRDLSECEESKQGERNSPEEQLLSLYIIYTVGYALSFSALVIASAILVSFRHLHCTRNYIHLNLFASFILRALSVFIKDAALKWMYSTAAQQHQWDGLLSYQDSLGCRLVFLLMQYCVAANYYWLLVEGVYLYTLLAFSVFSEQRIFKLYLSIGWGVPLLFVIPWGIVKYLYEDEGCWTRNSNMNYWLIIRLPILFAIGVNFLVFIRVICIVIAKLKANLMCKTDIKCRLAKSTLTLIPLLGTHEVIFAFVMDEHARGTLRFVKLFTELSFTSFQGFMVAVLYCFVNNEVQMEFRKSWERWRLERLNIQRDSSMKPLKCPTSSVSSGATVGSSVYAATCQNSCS
Experiment: Positive allosteric modulator activity at GLP-1R in rat INS1 beta-cells assessed potentiation of GLP-1(7-36)NH2 induced insulin secretion at 0.1 nM incubated for 30 mins in presence of exendin(9-39)NH2 by ELISA
Method in brief: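 Rat INS-1E cells in RPMI 1640 with 10% fetal calf serum at 37 °C, 7.5% CO2. Cells were detached, washed and plated at 100,000 cells/well, then held in glucose-free medium for 1.5 h. […] Insulin in the medium was read by ELISA; data are triplicate.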

## FC(F)(F)c1ccc(-c2noc(CN3CCCC(CN4CCOCC4)C3)n2)cc1 (stereo unspecified)
  IC50: 6.3 nM

Reference: BindingDB's records for PubMed 35349261 (Hospital Regional Universitario, 2022)
